Laboratory results taken from ChEMBL document CHEMBL3297672, “Ingol-type diterpenes from Euphorbia antiquorum with mouse 11β-hydroxysteroid dehydrogenase type 1 inhibition activity” (J Nat Prod, 2014).
The source made the active and inactive calls. No cut-off for these calls is given here.

Legend:
[1] = molecular target: T1, Tyrosine-protein phosphatase non-receptor type 1 (Homo sapiens, UniProt P18031); assay: Inhibition of PTP1B (unknown origin)
T1 sequence (P18031 whole entry): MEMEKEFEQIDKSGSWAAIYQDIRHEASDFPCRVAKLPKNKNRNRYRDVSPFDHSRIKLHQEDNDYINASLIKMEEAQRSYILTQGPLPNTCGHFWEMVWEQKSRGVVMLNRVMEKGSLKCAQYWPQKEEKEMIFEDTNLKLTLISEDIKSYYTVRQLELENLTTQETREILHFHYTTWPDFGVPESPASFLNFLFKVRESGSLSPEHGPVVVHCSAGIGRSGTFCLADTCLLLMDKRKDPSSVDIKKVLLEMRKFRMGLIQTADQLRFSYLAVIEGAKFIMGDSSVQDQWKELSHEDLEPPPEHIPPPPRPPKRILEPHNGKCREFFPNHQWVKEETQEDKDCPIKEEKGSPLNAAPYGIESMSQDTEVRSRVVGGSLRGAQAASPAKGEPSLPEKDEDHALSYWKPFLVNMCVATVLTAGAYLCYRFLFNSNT

HL-60 = assay: Cytotoxicity against human HL60 cells; type: functional, cell-based
Outline: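 Cytotoxicity against HL-60 cells was read out by the MTT method, following a previously reported protocol.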

A549 = assay: Cytotoxicity against human A549 cells; type: functional, cell-based
[2] = molecular target: 11-beta-hydroxysteroid dehydrogenase 1 (Homo sapiens) (UniProt P28845); assay: Inhibition of human 11beta-HSD1 expressed in HEK293 cells assessed as inhibition of [3H]cortisone to [3H]cortisol conversion by SPA; type: cell-based
Chain of 11-beta-hydroxysteroid dehydrogenase 1 (Homo sapiens) (P28845 whole entry, looked up): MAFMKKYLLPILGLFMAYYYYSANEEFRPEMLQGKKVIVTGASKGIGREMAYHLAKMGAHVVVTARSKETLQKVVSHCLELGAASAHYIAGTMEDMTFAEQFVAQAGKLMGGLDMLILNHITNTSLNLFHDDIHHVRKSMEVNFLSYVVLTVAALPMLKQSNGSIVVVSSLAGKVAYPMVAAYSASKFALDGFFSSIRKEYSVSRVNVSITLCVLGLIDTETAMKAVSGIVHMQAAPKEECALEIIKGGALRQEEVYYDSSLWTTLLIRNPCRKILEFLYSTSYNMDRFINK
Outline: (§1)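 Scintillation proximity assay against human or mouse 11β-HSD1 enzyme activity, using microsomes containing the enzyme. Glycyrrhetinic acid was the positive control.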

[3] = molecular target: 11-beta-hydroxysteroid dehydrogenase 1 (Mus musculus, UniProt P50172); assay: Inhibition of mouse 11beta-HSD1 expressed in HEK293 cells assessed as inhibition of [3H]cortisone to [3H]cortisol conversion by SPA; type: cell-based; outline: as §1
Chain of 11-beta-hydroxysteroid dehydrogenase 1 (P50172 whole entry): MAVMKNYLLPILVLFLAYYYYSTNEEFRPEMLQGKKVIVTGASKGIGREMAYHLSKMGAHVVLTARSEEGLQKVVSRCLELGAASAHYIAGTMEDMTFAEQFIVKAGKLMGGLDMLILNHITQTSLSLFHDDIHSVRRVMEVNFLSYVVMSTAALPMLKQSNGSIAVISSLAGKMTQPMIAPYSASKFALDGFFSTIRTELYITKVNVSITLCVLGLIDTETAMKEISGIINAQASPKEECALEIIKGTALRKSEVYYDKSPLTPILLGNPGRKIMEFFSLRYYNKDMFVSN

SMILES | IC50 [1] [µM] | inhibition [2] | IC50 [3] [µM] | IC50 (HL-60) [µM] | IC50 (A549) [µM]
CCC(C)C(=O)O[C@@H]1[C@H]2[C@@H]([C@@H](OC(C)=O)[C@@H](C)C(=O)[C@@]34C[C@H](C)[C@H](O)[C@]3(/C=C(\C)[C@H]1OC(C)=O)O4)C2(C)C (some centres not stated) | > 10 | inactive | 6.4 | > 10 | > 10
C/C=C(/C)C(=O)O[C@@H]1/C(C)=C/[C@@]23O[C@@]2(C[C@H](C)[C@@H]3OC(C)=O)C(=O)[C@H](C)[C@H](OC(C)=O)[C@@H]2[C@H]([C@H]1OC)C2(C)C | > 10 | inactive |  | > 10 | > 10
CC(=O)O[C@@H]1[C@@H]2[C@H]([C@@H](OC(=O)c3cccnc3)[C@H](OC(=O)c3ccccc3)/C(C)=C/[C@@]34O[C@@]3(C[C@H](C)[C@@H]4OC(C)=O)C(=O)[C@@H]1C)C2(C)C | > 10 | inactive | 0.41 | > 10 | > 10
CO[C@@H]1[C@H]2[C@@H]([C@@H](OC(C)=O)[C@@H](C)C(=O)[C@@]34C[C@H](C)[C@H](OC(C)=O)[C@]3(/C=C(\CO)[C@H]1OC(=O)c1ccccc1)O4)C2(C)C | > 10 |  |  | > 10 | > 10
C/C=C(/C)C(=O)O[C@@H]1/C(C)=C/[C@@]23O[C@@]2(C[C@H](C)[C@@H]3O)C(=O)[C@H](C)[C@H](OC(C)=O)[C@@H]2[C@H]([C@H]1OC)C2(C)C | > 10 | inactive |  | > 10 | > 10
CO[C@@H]1[C@H]2[C@@H]([C@@H](O)[C@@H](C)C(=O)[C@@]34C[C@H](C)[C@H](OC(C)=O)[C@]3(/C=C(\C)[C@H]1OC(=O)c1ccccc1)O4)C2(C)C | > 10 |  |  | > 10 | > 10
C/C=C(/C)C(=O)O[C@@H]1/C(CO)=C/[C@@]23O[C@@]2(C[C@H](C)[C@@H]3OC(C)=O)C(=O)[C@H](C)[C@H](OC(C)=O)[C@@H]2[C@H]([C@H]1OC)C2(C)C | > 10 | inactive | 12 | > 10 | > 10
CO[C@@H]1[C@H]2[C@@H]([C@@H](OC(C)=O)[C@@H](C)C(=O)[C@@]34C[C@H](C)[C@H](O)[C@]3(/C=C(\C)[C@H]1OC(=O)c1ccccc1)O4)C2(C)C | > 10 | inactive |  | > 10 | > 10
CC(=O)O[C@H]1[C@@H](C)C[C@@]23O[C@@]12/C=C(\C)[C@@H](O)[C@H](OC(=O)c1ccccc1)[C@H]1[C@@H]([C@@H](O)[C@@H](C)C3=O)C1(C)C | > 10 | inactive |  | > 10 | > 10
C=C(C(=O)O[C@@H]1/C(C)=C/[C@@]23O[C@@]2(C[C@H](C)[C@@H]3OC(C)=O)C(=O)[C@H](C)[C@H](OC(C)=O)[C@@H]2[C@H]([C@H]1OC)C2(C)C)C(C)O (some centres not stated) | > 10 | inactive |  | > 10 | > 10
C/C=C(\C)C(=O)O[C@@H]1/C(C)=C/[C@@]23O[C@@]2(C[C@H](C)[C@@H]3OC(C)=O)C(=O)[C@H](C)[C@H](OC(C)=O)[C@@H]2[C@H]([C@H]1OC(C)=O)C2(C)C | > 10 | inactive |  | > 10 | > 10
CO[C@@H]1[C@H]2[C@@H]([C@@H](OC(C)=O)[C@@H](C)C(=O)[C@@]34C[C@H](C)[C@H](OC(C)=O)[C@]3(/C=C(\C)[C@H]1OC(=O)[C@]1(C)O[C@@H]1C)O4)C2(C)C | > 10 | inactive |  | > 10 | > 10
C/C=C(/C)C(=O)O[C@@H]1/C(C)=C/[C@@]23O[C@@]2(C[C@H](C)[C@@H]3O)C(=O)[C@H](C)[C@H](O)[C@@H]2[C@H]([C@H]1OC)C2(C)C | > 10 |  |  | > 10 | > 10

Further lines, with some results ahead:

IC50 [1] [µM] | inhibition [2] | IC50 [3] [µM] | SMILES | IC50 (HL-60) [µM] | IC50 (A549) [µM]
> 10 |  |  | C/C=C(/C)C(=O)O[C@@H]1/C(C)=C/[C@@]23O[C@@]2(C[C@@H](C)[C@H]3O)C(=O)[C@H](C)[C@H](O)[C@@H]2[C@H]([C@H]1OC)C2(C)C | > 10 | 
> 10 | inactive |  | CCC(C)C(=O)O[C@@H]1[C@H]2[C@@H]([C@@H](OC(C)=O)[C@@H](C)C(=O)[C@@]34C[C@@H](C)[C@@H](OC(C)=O)[C@]3(/C=C(\C)[C@H]1O)O4)C2(C)C (some centres not stated) | > 10 | > 10
> 10 | inactive |  | C/C=C(/C)C(=O)O[C@@H]1/C(C)=C/[C@@]23O[C@@]2(C[C@@H](C)[C@H]3O)C(=O)[C@H](C)[C@H](OC(C)=O)[C@@H]2[C@H]([C@H]1OC)C2(C)C | > 10 | > 10
> 10 |  |  | C/C=C(/C)C(=O)O[C@@H]1/C(C=O)=C/[C@@]23O[C@@]2(C[C@H](C)[C@@H]3OC(C)=O)C(=O)[C@H](C)[C@H](OC(C)=O)[C@@H]2[C@H]([C@H]1OC)C2(C)C | > 10 | > 10
> 10 |  |  | CO[C@@H]1[C@H]2[C@@H]([C@@H](OC(C)=O)[C@@H](C)C(=O)[C@@]34C[C@H](C)[C@H](OC(C)=O)[C@]3(/C=C(\C)[C@H]1OC(=O)[C@@]1(C)O[C@@H]1C)O4)C2(C)C | > 10 | > 10
> 10 | inactive |  | CCC(C)C(=O)O[C@@H]1[C@H]2[C@@H]([C@@H](OC(C)=O)[C@@H](C)C(=O)[C@@]34C[C@H](C)[C@H](OC(C)=O)[C@]3(/C=C(\C)[C@H]1O)O4)C2(C)C (some centres not stated) | > 10 | > 10
